Screening data (PubChem)
Shown are actives, neighbours in structure and some others; about 1.1% of the full set was active somewhere.
G6PDH CS: L. mesenteroides G6PDH inhibition counter-screen | Purified L. mesenteroides G6PDH, diaphorase/resazurin coupled fluorescence, 45 min | inhibition, % at 5 µM | actives 0.12% (n = 200,000); in the data active = inhibition above about 50%
PMI act satM6P: PMI (human) activation, high substrate; actives 0.34% (n = 190,000); activation factor at 20 µM; coupled PMI enzyme assay, resazurin fluorescence, 20 min; hits give high values; 1 = untreated enzyme, 0 = substrate-free blank; P34949;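 active = activation factor of 2 or more at 20 µM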
Target sequence (P34949 whole entry, looked up): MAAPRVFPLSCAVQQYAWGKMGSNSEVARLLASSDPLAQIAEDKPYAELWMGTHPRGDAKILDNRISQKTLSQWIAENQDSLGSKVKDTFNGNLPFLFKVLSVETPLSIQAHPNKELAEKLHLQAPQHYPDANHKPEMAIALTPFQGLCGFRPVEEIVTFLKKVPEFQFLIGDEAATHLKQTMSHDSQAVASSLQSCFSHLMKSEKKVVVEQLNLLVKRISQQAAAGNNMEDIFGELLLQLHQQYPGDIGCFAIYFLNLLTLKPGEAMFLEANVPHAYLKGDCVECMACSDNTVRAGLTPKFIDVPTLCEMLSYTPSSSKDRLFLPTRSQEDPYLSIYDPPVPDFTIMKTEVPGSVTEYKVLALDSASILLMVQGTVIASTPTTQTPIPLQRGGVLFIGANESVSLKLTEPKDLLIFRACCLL
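Material: human phosphomannose isomerase with PGI, G6PDH, diaphorase coupling enzymes. Quantity: 15 ng/mL PMI. Medium: HEPES pH 7.4 buffer with MgCl2 and Tween-20. Reagent: Near-saturating mannose-6-phosphate, 1.0 mM. Compound: 20 µM single dose. Times: enzyme reaction with compound 20 min at room temperature. Detection: resorufin fluorescence at Ex 544/Em 590 nm.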
PMI activator: increases human mannose-6-phosphate isomerase activity; P34949; actives 0.005% (n = 190,000); activation factor at 20 µM; purified human PMI, coupled resazurin fluorescence, 20 min; hits give high values; 1 = vehicle control, 0 substrate-free wells;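 active = activation factor of 2 or more at 20 µM, relative to plate controls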
Diaph inh CS: counter-screen for diaphorase-based assays: diaphorase inhibitors and chemical oxidizers. diaphorase resazurin-to-resorufin fluorescence, NADH, 16 min; bacterial (C. kluyveri) enzyme, not human. inhibition, % at 20 µM. actives 0.69% (n = 190,000);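 active = primary screen inhibition at 20 µM above a set limit, cut at about 50% in these data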;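 note: plate controls were DMSO with full reaction for no effect and wells lacking NADH for full effect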
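Assay system: diaphorase enzyme from Clostridium kluyveri; Input: enzyme working solution with 0.14 U/mL diaphorase; Timing: 16 min at room temperature; Technique: resorufin fluorescence, excitation 544 nm, emission 590 nm; Benchmarks: positive control minus NADH, DMSO neutral control.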
Diaph act CS: activates diaphorase or chemically reduces, flagging diaphorase assay artifacts; actives 0.005% (n = 190,000); Diaphorase/resazurin coupled assay, resorufin fluorescence, 16 min; hits give high values; 1 = vehicle wells, 0 = NADH-free wells; activation factor at 20 µM;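 active = diaphorase activity raised at least twofold by the compound at 20 µM; inactive = activation factor below 2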
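Material: Clostridium kluyveri diaphorase, purified enzyme; Quantity: enzyme 0.07 U/mL final; Medium: HEPES pH 7.4 buffer with MgCl2 and Tween 20; Dosing: single compound dose of 20 µM, 1% DMSO final; Schedule: 16 min reaction at room temperature; Measured by: red resorufin fluorescence at 544/590 nm excitation/emission.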
Active calls of the source: *.

`O=C1C(=C(O)c2ccccc2)C(=O)c2ccccc21` gave G6PDH CS 6, PMI act satM6P 1.5, PMI activator 1.4, Diaph inh CS 4 and Diaph act CS 1.
Screening CCOC(=O)c1c(NC(=O)c2ccco2)n(C2CCCCC2)c2nc3ccccc3nc12 returned G6PDH CS 38, PMI act satM6P 0.4, PMI activator 0.5, Diaph inh CS 69* and Diaph act CS 0.3.
Screening CCC(=O)NC(c1cccs1)c1cc([N+](=O)[O-])c2cccnc2c1O (stereo not drawn) returned G6PDH CS 38, PMI act satM6P 0.6, PMI activator 1, Diaph inh CS 31 and Diaph act CS 0.7.
Screening O=C(Cc1ccccc1)NCC(=O)OCC(=O)c1ccccc1Cl returned G6PDH CS 8, PMI act satM6P 0.9, PMI activator 0.9, Diaph inh CS 0 and Diaph act CS 1.
`CCn1c(=O)c(C(=O)NNS(=O)(=O)c2ccc(Br)cc2)c(O)c2ccccc21` gave G6PDH CS 0, PMI act satM6P 1.1, PMI activator 1, Diaph inh CS 27 and Diaph act CS 0.7.
For COc1ccc(NC(=O)CC2Nc3cccc4cccc(c34)NC2=O)cc1 (stereo not drawn) the results were G6PDH CS 23, PMI act satM6P 0.7, PMI activator 0.8, Diaph inh CS 75* and Diaph act CS 0.2.
Screening O=C(CN1CC(=O)Oc2ccccc21)OCC(=O)c1ccc(F)cc1 returned G6PDH CS 28, PMI act satM6P 1, PMI activator 1.1, Diaph inh CS 51* and Diaph act CS 0.5.
CCNc1ccc(Br)cc(C(=O)/C=C/c2ccc(Cl)cc2Cl)c1=O was read as G6PDH CS 21, PMI act satM6P 1.3, PMI activator 1.1, Diaph inh CS 54* and Diaph act CS 0.5.
`O=C1CCN(C(=O)Nc2ccccc2Cl)N1` gave G6PDH CS 6, PMI act satM6P 2.2*, PMI activator 1.4, Diaph inh CS -1 and Diaph act CS 1.
For CN(C)S(=O)(=O)c1cccc(C(=O)OCC(=O)NCc2ccc3c(c2)OCO3)c1 the results were G6PDH CS 1, PMI act satM6P 1, PMI activator 1, Diaph inh CS 8 and Diaph act CS 0.9.
For O=C(CSc1nnc(SCc2ccc(Cl)cc2)s1)c1ccc2c(c1)OCO2 the results were G6PDH CS -1, PMI act satM6P 1, PMI activator 1, Diaph inh CS 12 and Diaph act CS 0.9.
Screening O=C(NC(=S)NCCN1CCOCC1)c1ccc(F)cc1 returned G6PDH CS 12, PMI act satM6P 1, PMI activator 1, Diaph inh CS 7 and Diaph act CS 0.9.
O=C(CNc1ccc2ccccc2c1)N/N=C/c1cc2ccccc2nc1Cl was read as G6PDH CS 4, PMI act satM6P 0.3, PMI activator 0.7, Diaph inh CS 52* and Diaph act CS 0.5.
`O=C(NC1CCCCC1)C1CC(O)CN1C(=O)OCc1ccccc1` (stereo not drawn) gave G6PDH CS -7, PMI act satM6P 1, PMI activator 1, Diaph inh CS 1 and Diaph act CS 1.
For Cc1cc2cc(C(c3nnnn3CC3CCCO3)N3CCCc4ccccc43)c(=O)[nH]c2cc1C (stereo not drawn) the results were G6PDH CS 22, PMI act satM6P 0.8, PMI activator 0.6, Diaph inh CS 50 and Diaph act CS 0.5.
COc1ccc(S(=O)(=O)Nc2ccc(-n3cccc3)cc2)cc1 was read as G6PDH CS 1, PMI act satM6P 1, PMI activator 1, Diaph inh CS 0 and Diaph act CS 1.
CCNC(=S)NNC(=O)c1cc(C2CC2)nc2ccccc12 was read as G6PDH CS -7, PMI act satM6P 1.1, PMI activator 1, Diaph inh CS 11 and Diaph act CS 0.9.
O=C(O)CC(NC(=O)C12CC3CC(CC(C3)C1)C2)c1ccc(OC2CCCC2)cc1 (stereo not drawn) was read as G6PDH CS 3, PMI act satM6P 1, PMI activator 1.2, Diaph inh CS 2 and Diaph act CS 1.
`c1ccc(N2CCN(Cc3ccnc4ccccc34)CC2)cc1` gave G6PDH CS 1, PMI act satM6P 2*, PMI activator 1.5, Diaph inh CS 11 and Diaph act CS 0.9.
Screening COC1(NS(=O)(=O)c2ccc(Br)cc2)C(C)=CC(=O)C=C1C returned G6PDH CS 38, PMI act satM6P 0.4, PMI activator 0.7, Diaph inh CS 52* and Diaph act CS 0.5.
For Cc1cc2nc3c(=O)n(C4CCCCC4)c(=O)[nH]c3nc2cc1N the results were G6PDH CS 30, PMI act satM6P 0.4, PMI activator 0.5, Diaph inh CS 60* and Diaph act CS 0.4.
Cc1cc(NC(=O)CSc2nc(CC(C)(C)C)nc3c2c(=O)n(C)c(=O)n3C)no1 was read as G6PDH CS -2, PMI act satM6P 0.8, PMI activator 0.8, Diaph inh CS 15 and Diaph act CS 0.8.
For COc1ccc(C2=C(c3ccc([N+](=O)[O-])cc3)C(=O)OC2)cc1 the results were G6PDH CS -3, PMI act satM6P 1, PMI activator 1, Diaph inh CS 8 and Diaph act CS 0.9.
`CCn1c(=O)n(CC)c2cc(N)ccc21` gave G6PDH CS 10, PMI act satM6P 0.2, PMI activator 0.2, Diaph inh CS 75* and Diaph act CS 0.3.
`COCCN1C(=O)N[C@@H](c2ccco2)C(C(C)=O)=C1C` gave G6PDH CS 18, PMI act satM6P 1, PMI activator 1, Diaph inh CS 12 and Diaph act CS 0.9.
For O=C(Nc1ccc2nc(-c3ccco3)c(-c3ccco3)nc2c1)N1CCCCCC1 the results were G6PDH CS -10, PMI act satM6P 1, PMI activator 0.8, Diaph inh CS 94* and Diaph act CS 0.1.
For CCN(CCO)c1ncnc2c1sc1nc(C(C)C)c3c(c12)CC(C)(C)OC3 the results were G6PDH CS 7, PMI act satM6P 1.1, PMI activator 1.1, Diaph inh CS 63* and Diaph act CS 0.4.
CCOCCCNC(=S)NCCCNc1nc2c(C)c(C)ccc2cc1C#N was read as G6PDH CS 19, PMI act satM6P 2.1*, PMI activator 1.6, Diaph inh CS 22 and Diaph act CS 0.8.
For COc1cccc(-c2csc(N3CCN(C(=S)Nc4ccccc4C)CC3)n2)c1 the results were G6PDH CS 12, PMI act satM6P 1, PMI activator 1, Diaph inh CS 2 and Diaph act CS 1.
For COc1cc(C2CC(=O)NC3=C2C(=O)CC(C)(C)C3)cc(OC)c1O (stereo not drawn) the results were G6PDH CS 50*, PMI act satM6P 0.5, PMI activator 0.8, Diaph inh CS 21 and Diaph act CS 0.8.
